This is an account of results in ChEMBL document CHEMBL1671728, “Short cationic antimicrobial peptides interact with ATP” (2010).

The subject of one assay is Pseudomonas aeruginosa. Kind of assay: Antimicrobial activity against Pseudomonas aeruginosa PAO1 H103. The assay is classed as functional.
A short description of assay [1]: Inhibition of DnaK assessed as reduction in ATP turnover at MIC for Pseudomonas aeruginosa PAO1 H103 by ATPase assay. The method, boiled down: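 DnaK ATPase run in 20 mM HEPES pH 8, 10 mM Mg acetate, 100 mM NaCl with 200 µM [α-32P]ATP (~8 Ci/mmol) and peptide at 1× MIC (control without peptide), 37°C for 15 min. Stopped with EDTA/SDS and imaged by phosphorimager. Turnover was taken as the ADP fraction of total spots, corrected for no-protein background, mean of two independent assays.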

The nature of assay [2]: Inhibition of DNA polymerase assessed as reduction in PCR products at MIC for Pseudomonas aeruginosa PAO1 H103 by qPCR. Background: Quantitative PCR measures a nucleic acid by following its amplification.
Assay [3] concerns the target Luciferin 4-monooxygenase (Photinus pyralis) (UniProt P08659). Put plainly: Inhibition of Photinus pyralis fire fly luciferase assessed as reduction in light production at 10 times MIC for Pseudomonas aeruginosa PAO1 H103 by ATP bioluminescence assay. The method, boiled down:
(§1)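 Firefly luciferase kit mix (luciferin, MgSO4, DTT, EDTA, BSA, tricine) was combined with peptide at 1, 3 or 10× MIC against P. aeruginosa PAO1 H103. ATP (200 µM) was added to start the reaction and luminescence was read, with an ATP standard curve. Activity was scored by the lowest MIC multiple giving ≥75% loss of light.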

Assay [4] has the same target. Kind of assay: Inhibition of Photinus pyralis fire fly luciferase assessed as reduction in light production at 3 times MIC for Pseudomonas aeruginosa PAO1 H103 by ATP bioluminescence assay. The method, boiled down:
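Commercial ATP bioluminescence kit with lyophilized firefly luciferase, luciferin, MgSO4, DTT, EDTA, BSA and tricine buffer. An ATP standard curve was run. Peptide was premixed with the kit solution, and ATP (200 µM) was added to start the reaction. Luminescence was read. Peptides were tested at 1×, 3× and 10× their MIC against P. aeruginosa PAO1 H103. Scoring was ≥75% loss of light at 3× MIC.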

Assay [5] shares this target. Put plainly: Inhibition of Photinus pyralis fire fly luciferase assessed as reduction in light production at 1 times MIC for Pseudomonas aeruginosa PAO1 H103 by ATP bioluminescence assay. The method, boiled down:
as §1

Assay [6] can be described thus: Inhibition of DNA polymerase assessed as reduction in PCR products at 3 times MIC for Pseudomonas aeruginosa PAO1 H103 by qPCR.

≈ marks a conversion by molar mass, not a printed value. Calls of active or inactive are those of the source. The rule behind the calls is not given here. Square brackets hold non-standard residues; d marks the D form. Peptide text beside a SMILES is read from it. Orn = NCCC[C@H](N)C(=O)O Some results are limits rather than exact numbers.

Chain of Luciferin 4-monooxygenase (Photinus pyralis) (P08659 whole entry): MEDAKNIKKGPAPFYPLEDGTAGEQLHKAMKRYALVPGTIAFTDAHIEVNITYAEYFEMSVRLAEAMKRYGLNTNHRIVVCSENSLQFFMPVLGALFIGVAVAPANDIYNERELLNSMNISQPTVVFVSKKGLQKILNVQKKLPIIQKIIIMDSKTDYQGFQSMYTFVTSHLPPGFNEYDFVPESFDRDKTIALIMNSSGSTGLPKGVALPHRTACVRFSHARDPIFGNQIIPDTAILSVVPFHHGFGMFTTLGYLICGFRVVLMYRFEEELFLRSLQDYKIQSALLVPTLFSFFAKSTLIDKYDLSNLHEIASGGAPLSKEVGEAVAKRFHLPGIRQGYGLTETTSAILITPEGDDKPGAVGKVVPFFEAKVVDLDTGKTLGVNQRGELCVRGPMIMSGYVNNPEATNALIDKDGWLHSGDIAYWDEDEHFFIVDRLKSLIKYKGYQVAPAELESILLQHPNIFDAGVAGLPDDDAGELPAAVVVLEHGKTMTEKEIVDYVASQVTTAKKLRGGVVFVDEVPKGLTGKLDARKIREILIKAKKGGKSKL

Compound POLYMYXIN B registered an MIC against Pseudomonas aeruginosa of 0.5 µg/mL. Besides, the inhibition result in assay [1] and in assay [2] was “inactive” in each case.
Compound GENTAMICIN showed an MIC with Pseudomonas aeruginosa of 25 µg/mL. In assay [3], the inhibition result was “inactive”.
Regarding H-KWKSFLRTFKSPVRTVFHTALKPISS-OH, in the assay on Pseudomonas aeruginosa, the minimum inhibitory concentration (MIC) came to 16 µg/mL. In addition, in assay [3], the inhibition entry is “inactive”.
H-RLARIVVIRVAR-NH2 registered a minimum inhibitory concentration (MIC) in the assay on Pseudomonas aeruginosa of 50 µg/mL. The inhibition in assay [4] was > 75%. Moreover, the inhibition result in assay [1] and in assay [2] was “Active” in each case.
For `CC(C)C[C@@H]1NC(=O)[C@H](CCCN)NC(=O)[C@H](C(C)C)NC(=O)[C@@H]2CCCN2C(=O)[C@@H](Cc2ccccc2)NC(=O)[C@H](CC(C)C)NC(=O)[C@H](CCCN)NC(=O)[C@H](C(C)C)NC(=O)[C@@H]2CCCN2C(=O)[C@@H](Cc2ccccc2)NC1=O` [GRAMICIDIN S] (cyclo(L[dF]PV[Orn]L[dF]PV[Orn])), the MIC in the assay with Pseudomonas aeruginosa was 0.2 µg/mL (≈ 0.175 µM). For the same compound, the inhibition result in assay [3] and in assay [2] was “inactive” each time.
As to H-KWKSFLRTLKSPAKTVFHTALKAISS-OH, the lowest concentration to inhibit growth against Pseudomonas aeruginosa (MIC) was 16 µg/mL. Moreover, in assay [3], the inhibition result is “inactive”.
H-RAVAVIIRLRRV-NH2 yielded a minimum inhibitory concentration (MIC) in the assay on Pseudomonas aeruginosa of 33 µg/mL. Also, in assay [4], the inhibition was > 75%.
H-RRWRIVVIRVRR-NH2 came in with an MIC with Pseudomonas aeruginosa of 2 µg/mL. Besides, the inhibition in assay [5] came to 75%.
In the assay with Pseudomonas aeruginosa, `CC[C@H](C)[C@H](NC(=O)[C@H](CC(C)C)NC(=O)[C@H](C)NC(=O)[C@@H]1CCCN1C(=O)[C@H](CC(C)C)NC(=O)CNC(=O)[C@@H](NC(=O)[C@@H](NC(=O)[C@H](CC(C)C)NC(=O)[C@@H](NC(=O)[C@H](CCCCN)NC(=O)[C@H](CCCCN)NC(=O)[C@@H](NC(=O)[C@H](C)NC(=O)[C@@H](NC(=O)[C@@H](NC(=O)[C@H](CC(C)C)NC(=O)[C@H](CCCCN)NC(=O)[C@H](CCCCN)NC(=O)[C@@H](NC(=O)[C@H](Cc1ccccc1)NC(=O)[C@H](CO)NC(=O)[C@H](CCCCN)NC(=O)[C@H](Cc1c[nH]c2ccccc12)NC(=O)[C@@H](N)CCCCN)[C@@H](C)CC)[C@@H](C)O)[C@@H](C)O)C(C)C)C(C)C)[C@@H](C)O)[C@@H](C)O)C(=O)N[C@@H](CO)C(=O)O` came in with an MIC of 2 µg/mL (≈ 0.696 µM). Besides, the inhibition result in assay [3], in assay [1] and in assay [2] was “inactive” each time.
For the compound H-RRAAVVLIVIRR-NH2, the MIC against Pseudomonas aeruginosa turned out to be 7 µg/mL. Also, the inhibition in assay [4] is > 75%.
Compound H-RLWRIVVIRVAR-NH2 displayed an MIC in the assay with Pseudomonas aeruginosa of 8 µg/mL. For the same compound, the inhibition in assay [5] was determined as 75%. The inhibition entry in assay [1] and in assay [6] was “Active” each time.
H-RRWKIVVIRWRR-NH2 returned a minimal inhibitory concentration (MIC) against Pseudomonas aeruginosa of 2 µg/mL. Further, in assay [5], the inhibition was found to be 75%. Moreover, the inhibition result in assay [1] and in assay [2] was “Active” each time.
Take H-RLARIVPIRVAR-NH2: the MIC with Pseudomonas aeruginosa is > 250 µg/mL. In addition, the inhibition result in assay [3] was “inactive”.
In the case of H-KWKSFLKTFKSAVKTVLHTALKAISS-OH, the minimal inhibitory concentration (MIC) in the assay on Pseudomonas aeruginosa stood at 2 µg/mL. Moreover, the inhibition entry in assay [3], in assay [1] and in assay [2] was “inactive” in each case.
Turning to H-KWKSFIKKLTSAAKKVVTTAKPLISS-OH, the lowest concentration to inhibit growth in the assay with Pseudomonas aeruginosa (MIC) was 2 µg/mL. Moreover, the inhibition result in assay [3] was “inactive”.
In the assay on Pseudomonas aeruginosa, H-VRLRIRVAVIRA-NH2 had a minimum inhibitory concentration (MIC) of 10 µg/mL. Further, the inhibition in assay [3] is > 75%.
The like results for `CC(C)[C@H](NC(=O)[C@H](CCCNC(=N)N)NC(=O)[C@H](Cc1ccccc1)NC(=O)[C@H](CS)NC(=O)[C@H](Cc1c[nH]c2ccccc12)NC(=O)[C@H](CCCNC(=N)N)NC(=O)[C@@H](N)CCCNC(=N)N)C(=O)N[C@@H](CS)C(=O)N[C@@H](Cc1ccc(O)cc1)C(=O)N[C@@H](CCCNC(=N)N)C(=O)NCC(=O)N[C@@H](Cc1ccccc1)C(=O)N[C@@H](CS)C(=O)N[C@@H](Cc1ccc(O)cc1)C(=O)N[C@@H](CCCNC(=N)N)C(=O)N[C@@H](CCCCN)C(=O)N[C@@H](CS)C(=O)N[C@@H](CCCNC(=N)N)C(N)=O` [POLYPHEMUSIN I] (H-RRWCFRVCYRGFCYRKCR-NH2) were, in that order, 2 µg/mL (≈ 0.814 µM) and > 75%.
The like results for `CC[C@H](C)[C@H](NC(=O)CNC(=O)[C@@H](NC(=O)[C@H](CCCCN)NC(=O)[C@H](CCCCN)NC(=O)[C@H](Cc1ccccc1)NC(=O)[C@H](CC(C)C)NC(=O)[C@H](CCCCN)NC(=O)[C@H](Cc1c[nH]c2ccccc12)NC(=O)[C@@H](N)CCCCN)[C@@H](C)CC)C(=O)NCC(=O)N[C@@H](C)C(=O)N[C@H](C(=O)N[C@@H](CC(C)C)C(=O)N[C@@H](CCCCN)C(=O)N[C@H](C(=O)N[C@@H](CC(C)C)C(=O)N[C@H](C(=O)N[C@H](C(=O)NCC(=O)N[C@@H](CC(C)C)C(=O)N1CCC[C@H]1C(=O)N[C@@H](C)C(=O)N[C@@H](CC(C)C)C(=O)N[C@H](C(=O)N[C@@H](CO)C(=O)O)[C@@H](C)CC)[C@@H](C)O)[C@@H](C)O)C(C)C)C(C)C` were, in that order, 2 µg/mL (≈ 0.715 µM) and “inactive”.

The term MIC denotes the least concentration at which growth counts as inhibited. A high value points to a need for much substance. The term inhibition denotes the relative decrease from the control value, in per cent.
